What was measured:
[1] = Volume of distribution at steady state in Sprague-Dawley rat at 5 mg/kg, iv by LC/MS method; assay type: ADME, organism-based; settings: in vivo, read-out: Vdss
MV4-11 = assay: Inhibition of BET bromodomain in human MV4-11 cells assessed as downregulation of c-myc level after 1 hr by Western blot method; assay type: cell-based
Method in brief: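 MV4;11 cells were treated with a range of compound concentrations for 1 h and lysed in RIPA buffer with protease inhibitors. Lysates were run on 4–20% SDS-PAGE, transferred to PVDF and probed for c-Myc with a specific antibody.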

[2] = Oral bioavailability in Sprague-Dawley rat at 25 mg/kg by LC/MS method; assay type: ADME, organism-based; settings: in vivo
[3] = Cmax in SCID mouse at 25 mg/kg, po by LC/MS method; assay type: ADME, organism-based; design: dose 25 mg/kg, route oral; settings: in vivo
[4] = molecular target: Bromodomain-containing protein 3 (Homo sapiens, UniProt Q15059); assay: Binding affinity to human partial length BRD3 bromodomain 1 (P24 to E144 residues) expressed in bacterial expression system by BROMOscan assay
Bromodomain-containing protein 3, sequence (Q15059 whole entry, the tested form may be a part): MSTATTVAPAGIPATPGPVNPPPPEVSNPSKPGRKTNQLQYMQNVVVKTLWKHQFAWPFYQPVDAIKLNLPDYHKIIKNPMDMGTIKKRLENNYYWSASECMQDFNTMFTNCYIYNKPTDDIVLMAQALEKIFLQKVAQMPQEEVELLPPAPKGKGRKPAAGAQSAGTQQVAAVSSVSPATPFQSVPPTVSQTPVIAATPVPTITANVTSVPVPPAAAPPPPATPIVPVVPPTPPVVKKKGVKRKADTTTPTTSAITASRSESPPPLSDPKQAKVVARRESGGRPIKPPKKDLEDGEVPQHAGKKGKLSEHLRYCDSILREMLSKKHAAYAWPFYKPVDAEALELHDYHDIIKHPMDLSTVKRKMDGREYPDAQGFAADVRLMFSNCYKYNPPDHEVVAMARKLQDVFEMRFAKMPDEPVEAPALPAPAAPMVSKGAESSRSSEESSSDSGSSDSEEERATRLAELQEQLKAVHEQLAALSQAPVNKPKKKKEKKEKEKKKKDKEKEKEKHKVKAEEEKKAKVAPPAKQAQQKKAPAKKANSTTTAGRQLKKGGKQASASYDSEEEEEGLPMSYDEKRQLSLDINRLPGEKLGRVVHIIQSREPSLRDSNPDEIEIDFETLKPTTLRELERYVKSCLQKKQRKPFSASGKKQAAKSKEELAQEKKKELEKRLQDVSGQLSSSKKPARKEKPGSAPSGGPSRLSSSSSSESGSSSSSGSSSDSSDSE

SUM-159-PT = assay: Cytotoxicity against human SUM159PT cells assessed as cell growth inhibition after 4 days by WST-8 assay; assay type: functional, cell-based; settings: 96 h
Method in brief: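 Breast cancer cells were seeded at 3,000 cells/well, treated with serially diluted compound in medium and cultured for 4 days. Growth was read by WST-8 (10% v/v final, 1–3 h) at 450 nm. Readings were normalized to DMSO-treated cells, and IC50 was obtained by nonlinear regression.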

[5] = Clearance in Sprague-Dawley rat at 5 mg/kg, iv by LC/MS method; assay type: ADME, organism-based; settings: in vivo
[6] = molecular target: Bromodomain-containing protein 2 (Homo sapiens, UniProt P25440); assay: Binding affinity to human partial length BRD2 bromodomain 2 isoform 1 (349 to 460 residues) expressed in bacterial expression system by BROMOscan assay
Bromodomain-containing protein 2, sequence (P25440 whole entry, the tested form may be a part, canonical isoform): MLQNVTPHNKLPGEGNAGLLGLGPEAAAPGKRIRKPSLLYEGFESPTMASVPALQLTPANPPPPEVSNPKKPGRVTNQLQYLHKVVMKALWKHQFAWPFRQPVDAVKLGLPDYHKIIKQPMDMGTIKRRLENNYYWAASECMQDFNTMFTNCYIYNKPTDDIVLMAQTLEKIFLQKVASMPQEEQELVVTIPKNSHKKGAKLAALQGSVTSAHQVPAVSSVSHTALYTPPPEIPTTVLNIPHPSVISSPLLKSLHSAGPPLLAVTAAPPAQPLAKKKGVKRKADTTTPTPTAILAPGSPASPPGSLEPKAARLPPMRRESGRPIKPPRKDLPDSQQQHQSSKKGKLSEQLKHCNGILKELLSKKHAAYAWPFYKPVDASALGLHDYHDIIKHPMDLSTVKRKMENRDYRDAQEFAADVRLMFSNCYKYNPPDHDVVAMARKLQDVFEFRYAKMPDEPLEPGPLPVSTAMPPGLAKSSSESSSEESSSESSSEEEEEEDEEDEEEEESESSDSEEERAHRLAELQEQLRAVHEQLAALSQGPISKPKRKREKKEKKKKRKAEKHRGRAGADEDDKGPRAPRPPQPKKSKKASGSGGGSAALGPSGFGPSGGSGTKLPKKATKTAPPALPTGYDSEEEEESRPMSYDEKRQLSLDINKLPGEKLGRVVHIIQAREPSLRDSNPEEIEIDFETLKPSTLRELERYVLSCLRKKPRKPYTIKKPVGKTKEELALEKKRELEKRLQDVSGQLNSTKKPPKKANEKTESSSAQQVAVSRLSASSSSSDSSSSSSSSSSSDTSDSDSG

[7] = Oral bioavailability in SCID mouse at 25 mg/kg by LC/MS method; assay type: ADME, organism-based; settings: in vivo

- Vd [1]: 2 L/kg
- bioavailability [2]: 93%
- Cmax [3]: 983 ng/mL
- Kd [4]: 2 nM
- clearance [5]: 13.2 mL/min/kg
- Kd [6]: 0.9 nM
- bioavailability [7]: 50%
Compound: COc1cc2c(cc1-c1c(C)noc1C)[nH]c1nc(C)nc(-c3ccnc4ccccc34)c12
- inhibition (MV4-11): Dose-dependent effect
- IC50 (SUM-159-PT): > 2000 nM

From ChEMBL document CHEMBL4184143 (J Med Chem, 2017)
